# Sampled rows, rich in hits. Any-hit rate of the full collection: about 2.3%.
# CRFBP-R2 agonist: agonists of human CRF-binding protein/CRF-R2 receptor complex. HEK293 CRF-R2/CRF-BP, calcium dye fluorescence (FLIPR); percent of saturating CRF peptide response. activation, % at 13.2 µM. 350,000 compounds, 0.46% hits;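 active = activation of at least 50%, plus an integration ratio under a set limit after plate pattern correction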
# CSN deneddyl inh: CSN deneddylation inhibition; Q92905; Purified CSN, SCF-Nedd8-OG deneddylation, fluorescence polarization; 360,000 compounds, 0.38% hits; AID 651999; inhibition, % at 12.5 µM;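 active = pattern-corrected inhibition above about 35%, with an unprinted fluorescence ratio check between 0.5 and 1.5, limit read from the data, passing the limit was not always enough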
# Target sequence (Q92905 whole entry, looked up, one chain of several): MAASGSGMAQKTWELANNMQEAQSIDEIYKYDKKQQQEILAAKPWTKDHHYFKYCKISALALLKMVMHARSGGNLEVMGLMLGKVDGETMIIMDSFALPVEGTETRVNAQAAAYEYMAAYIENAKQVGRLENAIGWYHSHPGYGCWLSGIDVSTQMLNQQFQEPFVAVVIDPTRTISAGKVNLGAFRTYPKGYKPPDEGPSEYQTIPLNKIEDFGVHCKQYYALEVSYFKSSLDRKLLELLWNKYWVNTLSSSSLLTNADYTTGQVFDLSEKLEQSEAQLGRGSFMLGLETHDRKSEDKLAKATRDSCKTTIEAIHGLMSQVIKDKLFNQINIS
#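 Material: purified human Csn5 enzyme expressed in HEK293T cells / Medium: Tris buffer pH 7.5, NaCl, DTT, Tween-20, trehalose, ovalbumin / Compound dosing: 12.5 µM single point / Schedule: 90 min incubation of compound, enzyme and substrate at room temperature / Signal: fluorescence polarization of the substrate / Control set: no-enzyme wells high, enzyme-with-substrate wells low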
# CRFR2-BP antag: blocks CRF-induced signaling of the CRF-BP/CRF-R2 complex; HEK293 CRF-R2/CRF-BP, CRF-induced calcium fluorescence; inhibition, % at 11.8 µM; 350,000 compounds, 0.59% hits;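 active = inhibition of the ligand-induced calcium signal above about 50% at the single tested concentration, limit read from the data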
# HNF4A DNA FP: change in binding of human HNF4 alpha to DNA; 360,000 compounds, 0.3% hits; P41235; activity change, % at 10 µM; HNF4a-FITC DNA binding, fluorescence polarization, 1 h; AID 1224865; in the data active = activity change above about 30%, passing the limit was not always enough
# TPT1 inhibitor: inhibitors of Candida albicans tRNA 2'-phosphotransferase TPT1 | recombinant caTPT1, FP RNA substrate dephosphorylation | 300,000 compounds, 0.81% hits | AID 1962 | inhibition, % at 5 µM;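 active = inhibition above the mean of all tested compounds plus 3 SD, set per screening campaign, cut at about 24% in these data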
# Rpn11 block: Rpn11 (human) deubiquitinase inhibition | human 26S proteasome, Ub4-pepOG fluorescence polarization; 20S core pre-blocked with epoxomicin | calls only at 20 µM | 360,000 compounds, 0.59% hits;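 active = inhibition at 20 µM, scaled to each plate's controls, above about 33%, limit read from the data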
# TPT1 inh confirm: confirmation of Candida albicans TPT1 inhibitors | shares compounds with TPT1 inhibitor | recombinant caTPT1, fluorescence polarization, RNase T1 coupled | inhibition, % at 5 µM | 2,400 compounds, 74% hits | AID 2149;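 active = inhibition above the primary screen limit, the mean inhibition of all tested compounds plus 3 SD, cut at about 25% in these data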
# RNase T1 counter: RNase T1 inhibition in TPT1 counter-screen | 2,400 compounds, 83% hits | RNase T1 cleavage, fluorescence polarization, 1536-well | AID 2153 | shares compounds with TPT1 inhibitor | inhibition, % at 5 µM;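 active = inhibition above the solvent-only control well mean plus 3 SD, limit set per screening run, cut at about 23% in these data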;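 also: inhibitors block cleavage so intact labeled substrate keeps polarization high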
# A number is an active result; – = inactive; · = not tested or not shown.
SMILES,CRFBP-R2 agonist,CSN deneddyl inh,CRFR2-BP antag,HNF4A DNA FP,TPT1 inhibitor,Rpn11 block,TPT1 inh confirm,RNase T1 counter
Cn1cccc1C(=O)/C(C#N)=C/c1ccc(F)cc1,–,–,–,–,52.8,·,79.7,95.6
CCCCC(=O)Nc1nc2ccc(C(=O)OC)cc2s1,–,–,–,–,–,–,·,·
Cc1[nH]n(-c2ccccc2)c(=O)c1/C=N/N1CCOCC1,–,–,–,–,–,–,·,·
Cc1cc2ncn(CC(C)C)c2cc1C,–,–,–,–,–,–,·,·
CCN(CC)c1cccc(OCC(=O)N(C)CCC#N)c1,–,–,–,–,43,·,41,51
CCOc1ccc2ccccc2c1C1NC(=O)NC(C)=C1C(=O)OCCOC (stereo unspecified),–,–,–,–,–,–,·,·
O=CNCc1nc2ccccc2n1CCCc1ccccc1,–,–,–,–,–,–,·,·
Nc1c(C(=O)c2ccc(Cl)cc2)sc2nsc(SCCN3CCOCC3)c12,92,38,–,–,41,·,57,69
O=C(NC(CO)(CO)CO)c1coc(=O)c(Br)c1,–,–,–,–,–,–,·,·
CC(CNC(=O)C(C)C)NC(=O)C(C)C (stereo unspecified),–,–,–,–,–,–,·,·
CCOC(=O)C1CCN(C(=O)C2CCN(c3nnc(-n4cccc4)s3)CC2)CC1,–,–,–,–,–,–,·,·
O=C(OCCN1C(=O)c2cccc3c(N4CCOCC4)ccc(c23)C1=O)c1ccccc1Cl,170,–,–,–,53,–,63,70
COc1ccc(/C=C2\CC/C(=C\c3ccc(OC)cc3OC)C2=O)c(OC)c1,88.2,–,–,–,147.6,·,148.5,137.5
c1ccc(Nc2c(-c3ccco3)nc3ccccn23)cc1,–,–,–,–,–,–,·,·
Cc1cc(NC(=O)C2C3C(=O)N(Cc4ccc(Cl)cc4)C(C(=O)NC(C)(C)C)C34C=CC2(C)O4)no1 (stereo unspecified),–,–,–,–,–,–,·,·
Cc1ccc(C(=O)NCCn2c(N)c(C#N)c3nc4ccccc4nc32)cc1,–,–,–,–,35.9,–,49.4,55.0
N=C1/C(=C/c2coc3ccccc3c2=O)C(=O)N=C2SC(c3ccco3)=NN12,168,–,–,–,59,·,88,97
Oc1ccc(Cl)cc1N=Cc1sc2ccccc2c1Cl,–,–,–,–,–,–,·,·
CC(=O)c1ccc(NC(=O)CSc2nnc(-c3ccco3)c(-c3ccco3)n2)cc1,–,–,–,–,–,–,·,·
Clc1ccc(N2CCN(/N=C/c3ccncc3)CC2)cc1,–,–,–,–,–,–,·,·
Cc1cc(C(=O)N/N=C/c2c3ccccc3cc3ccccc23)n[nH]1,–,–,–,–,–,–,·,·
CC(=Nc1ccccc1)c1sc2ccccc2c1O,–,–,–,–,31,–,51,67
COc1ccc(C2=C/C(=C\c3cccc(OC(C)=O)c3)C(=O)O2)cc1,–,–,–,–,35.5,–,54.9,67.6
COc1ccc(C2/C(=C(/O)c3ccccc3)C(=O)C(=O)N2c2ccccn2)c(OC)c1 (stereo unspecified),–,–,–,–,–,–,·,·
O=C1c2cccc3c(N4CCCCC4)ccc(c23)C(=O)N1c1cccc(O)c1,161,–,–,–,75,·,52,61
CC(C)Oc1nc(-c2ccc(Cl)cc2)nc2ccccc12,–,–,–,–,–,–,·,·

# High-throughput results (PubChem)
